Legend:
Format in all cases: functional
[1] = species on record: Oryctolagus cuniculus; assay: Compound was evaluated for the prokinetic activity by measuring smooth muscle contractility from rabbit duodenum isolated tissue.
How it was run: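 Isolated rabbit duodenum in vitro; records induction of well-coordinated smooth muscle contractions; potency given as pED50.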

[2] = system: Escherichia coli; assay: In vitro antibacterial activity against the Escherichia coli (No. of strains used :5)
[3] = system: Streptococcus sp.; assay: In vitro antibacterial activity against the Streptococcus sp. (No. of strains used :4)
[4] = system: Staphylococcus aureus; assay: In vitro antibacterial activity against the Staphylococcus aureus (No. of strains used :5)

| MIC [2] [µg/mL] | MIC [3] [µg/mL] | MIC [4] [µg/mL] | SMILES | pED50 [1] |
| --- | --- | --- | --- | --- |
|  |  |  | CC[C@H]1OC(=O)[C@H](C)[C@@H](OC2C[C@@](C)(OC)C[C@H](C)O2)[C@H](C)[C@@H](OC2O[C@H](C)C[C@H](N(C)Cc3ccccc3)[C@H]2O)[C@@]2(C)C[C@H](C)[C@H](O2)[C@H](C)[C@@H](O)[C@]1(C)O (some centres not stated) | 4 |
|  |  |  | CC[C@H]1OC(=O)[C@H](C)[C@@H](OC2C[C@@](C)(OC)C[C@H](C)O2)[C@H](C)[C@@H](OC2O[C@H](C)C[C@H](N(C)C)[C@H]2O)[C@@]2(C)C[C@@H](C)[C@H](O2)[C@H](C)[C@@H](O)[C@]1(C)O (some centres not stated) | 7.8 |
|  |  |  | CC[C@H]1OC(=O)[C@H](C)[C@@H](OC2C[C@@](C)(OC)C[C@H](C)O2)[C@H](C)[C@@H](OC2O[C@H](C)C[C@H](N(C)CC)[C@H]2O)[C@@]2(C)CC(C)=C(O2)[C@H](C)[C@@H](O)[C@H]1C (some centres not stated) | 7.22 |
|  |  |  | CC[C@H]1OC(=O)[C@H](C)[C@@H](OC2C[C@@](C)(OC)C[C@H](C)O2)[C@H](C)[C@@H](OC2O[C@H](C)C[C@H](N(C)CCN)[C@H]2O)[C@@]2(C)C[C@H](C)[C@H](O2)[C@H](C)[C@@H](O)[C@]1(C)O (some centres not stated) | 6.43 |
|  |  |  | CC[C@H]1OC(=O)[C@H](C)[C@@H](OC2C[C@@](C)(OC)C[C@H](C)O2)[C@H](C)[C@@H](OC2O[C@H](C)C[C@H](N(C)C)[C@H]2O)[C@@]2(C)C[C@@H](C)[C@@H](O2)[C@H](C)[C@@H](O)[C@]1(C)O (some centres not stated) | 5.45 |
| > 100 | > 100 | > 100 | CC[C@H]1OC(=O)[C@H](C)[C@@H](OC2C[C@@](C)(OC)C[C@H](C)O2)[C@H](C)[C@@H](OC2O[C@H](C)C[C@H](N(C)C)[C@H]2O)[C@@]2(C)C[C@H](C)[C@H](O2)[C@H](C)[C@@H](O)[C@]1(C)O (some centres not stated) | 7.93 |
|  |  |  | CC[C@H]1OC(=O)[C@H](C)[C@@H](OC2C[C@@](C)(OC)C[C@H](C)O2)[C@H](C)[C@@H](OC2O[C@H](C)C[C@H](N(C)CC#N)[C@H]2O)[C@@]2(C)C[C@H](C)[C@H](O2)[C@H](C)[C@@H](O)[C@]1(C)O (some centres not stated) | 5.71 |
|  |  |  | CC[C@H]1OC(=O)[C@H](C)[C@@H](OC2C[C@@](C)(OC)C[C@H](C)O2)[C@H](C)[C@@H](OC2O[C@H](C)C[C@H](N(C)CCF)[C@H]2O)[C@@]2(C)C[C@H](C)[C@H](O2)[C@H](C)[C@@H](O)[C@]1(C)O (some centres not stated) | 6.67 |
|  |  |  | CC[C@H]1OC(=O)[C@H](C)[C@@H](OC2C[C@@](C)(OC)C[C@H](C)O2)[C@H](C)[C@@H](OC2O[C@H](C)C[C@H](NC)[C@H]2O)[C@@]2(C)C[C@H](C)[C@H](O2)[C@H](C)[C@@H](O)[C@]1(C)O (some centres not stated) | 7.64 |
|  |  |  | CCCCN(C)[C@H]1C[C@@H](C)OC(O[C@@H]2[C@@H](C)[C@H](OC3C[C@@](C)(OC)C[C@H](C)O3)[C@@H](C)C(=O)O[C@H](CC)[C@@](C)(O)[C@H](O)[C@@H](C)[C@H]3O[C@]2(C)C[C@@H]3C)[C@@H]1O (some centres not stated) | 4.71 |
| > 100 | > 100 | > 100 | CC[C@H]1OC(=O)[C@H](C)[C@@H](OC2C[C@@](C)(OC)C[C@H](C)O2)[C@H](C)[C@@H](OC2O[C@H](C)C[C@H](N(C)CC)[C@H]2O)[C@@]2(C)C[C@H](C)[C@H](O2)[C@H](C)[C@@H](O)[C@]1(C)O (some centres not stated) | 8.54 |
| > 100 | > 100 | > 100 | CC[C@H]1OC(=O)[C@H](C)[C@@H](OC2C[C@@](C)(OC)C[C@H](C)O2)[C@H](C)[C@@H](OC2O[C@H](C)C[C@H](N(C)CCO)[C@H]2O)[C@@]2(C)C[C@H](C)[C@H](O2)[C@H](C)[C@@H](O)[C@]1(C)O (some centres not stated) | 8.11 |
|  |  |  | CC[C@H]1OC(=O)[C@H](C)[C@@H](OC2C[C@@](C)(OC)C[C@H](C)O2)[C@H](C)[C@@H](OC2O[C@H](C)C[C@H](N(C)C(C)C)[C@H]2O)[C@@]2(C)C[C@H](C)[C@H](O2)[C@H](C)[C@@H](O)[C@]1(C)O (some centres not stated) | 7.75 |

Reference: ChEMBL document CHEMBL1131076, “Synthesis of 9-deoxo-4''-deoxy-6,9-epoxyerythromycin derivatives: novel and acid-stable motilides” (1998)
